Measurements gathered from unrelated publications.
Lines come from different studies, so protocols differ.
Organism: Staphylococcus aureus
Observed: microbial growth

Compound	method	strain	time	notes	MIC
O=C1NN=C(N=Cc2ccc(O)c(O)c2)C1=NNn1c(-c2ccccc2)nc2ccccc2c1=O	broth dilution		24 h		107 µM
CN[C@H](CC(C)C)C(=O)N[C@H]1C(=O)N[C@@H](CC(N)=O)C(=O)N[C@H]2C(=O)N[C@H]3C(=O)N[C@H](C(=O)N[C@H](C(=O)O)c4cc(O)cc(O)c4-c4cc3ccc4O)[C@H](O)c3ccc(c(Cl)c3)Oc3cc2cc(c3O[C@@H]2O[C@H](CO)[C@@H](O)[C@H](O)[C@H]2O[C@H]2C[C@](C)(N)[C@H](O)[C@H](C)O2)Oc2ccc(cc2Cl)[C@H]1O		ATCC25923			0.39 µg/mL
O=C(O)CN1C(=O)/C(=C/c2ccc(-c3ccc(N(c4ccccc4)c4ccccc4)cc3)c3ccccc23)SC1=S	broth dilution	ATCC6538			1000 µg/mL
CSc1nc(O)n2nccc2n1					> 128 µg/mL
Clc1ccc(C2(c3ccc(-c4cn[nH]c4)cc3)CCNCC2)cc1		NCTC8325			> 30 µM
C/C=C(\C)c1cc(OC(=O)c2c(O)c(C)c(O)c(Cl)c2/C(C)=C/C)c(C)c(O)c1C(=O)O	broth dilution	16162			32 µg/mL
Cc1cc(Nc2ncnc3ccc(NC4=NC(C)(C)CO4)cc23)ccc1Oc1ccn2ncnc2c1		NCTC8325			> 30 µM
CC(=O)NC[C@H]1CN(c2ccc(N3CCOCC3)c(F)c2)C(=O)O1	broth dilution	MRSA NRS119		drug-resistant strain	32 µM
Brc1ccc(NCc2ccc(Oc3ccccn3)cc2)cc1					> 6.2 µg/mL
CNC(=O)c1cc(Oc2ccc(NC(=O)Nc3ccc(C)cc3)cc2)ccn1		NCTC8325			> 100 µM
CC(C)(O/N=C(\C(=O)N[C@@H]1C(=O)N2C(C(=O)[O-])=C(C[n+]3ccccc3)CS[C@H]12)c1csc(N)n1)C(=O)O	broth dilution	MRSA	18 h	clinical isolate	64 µg/mL
O=C(O)c1cn(C2CC2)c2cc(N3CCNCC3)c(F)cc2c1=O	broth dilution	ATCC6538			0.24 µg/mL
CSc1ccc(-c2nc3ccc(C)cc3[nH]2)cc1	broth dilution	ATCC29213 MSSA			16 µg/mL
CC(C)Oc1c(NC(=O)c2ccc(NC(=O)[C@H](CC(N)=O)NC(=O)c3ccc(NC(=O)c4cccc(N)c4)cc3)cc2)ccc(C(=O)Nc2ccc(C(=O)O)cc2)c1O		ATCC29213			> 64 µg/mL
O=C1NC(=S)S/C1=C\c1ccc(-c2ccc(N(c3ccccc3)c3ccccc3)cc2)cc1	broth dilution	ATCC43300			250 µg/mL
Cc1ccc(C)n1-c1ccc(-c2nnc(-c3ccccc3[N+](=O)[O-])[nH]2)cc1	broth dilution	ATCC11632	18 h		8 µg/mL
CCCCCCC#Cc1cncc(-c2nnc(SCc3ccc([N+](=O)[O-])cc3)n2C)c1		MRSA		drug-resistant strain	≥ 20 µg/mL
O=C(Cc1ccc(O)c(O)c1)NCCCCCCCC[P+](c1ccccc1)(c1ccccc1)c1ccccc1.[Br-]	broth dilution	ATCC43300 MRSA	18 h		> 32 µg/mL
CO[C@H]1C[C@@H]2CC[C@@H](C)[C@@](O)(O2)C(=O)C(=O)N2CCCC[C@H]2C(=O)O[C@H]([C@H](C)C[C@@H]2CC[C@@H](OC(=O)C(C)(CO)CO)[C@H](OC)C2)CC(=O)[C@H](C)/C=C(\C)[C@@H](O)[C@@H](OC)C(=O)[C@H](C)C[C@H](C)/C=C/C=C/C=C/1C		NCTC8325			> 30 µM
CC1(C)S[C@@H]2[C@H](NC(=O)[C@H](N)c3ccccc3)C(=O)N2[C@H]1C(=O)O	broth dilution	6917			64 µg/mL
COc1c(C)c(OCc2ccccc2)c(C)c(O)c1C(=O)/C=C/c1ccccc1	broth dilution	ATCC25923			5000 µg/mL

Compound	method	strain	time	notes	MIC
FC(F)c1nc2ccccc2n1-c1nc(N2CCOCC2)nc(N2CCOCC2)n1		NCTC8325			> 30 µM
C[C@@H](O)[C@H]1C(=O)N2C(C(=O)O)=C(S[C@@H]3CN[C@H](C(=O)N(C)C)C3)[C@H](C)[C@H]12		MRSA			32 µg/mL
COc1cccc(OC)c1C(=O)N[C@@H]1C(=O)N2[C@@H]1SC(C)(C)[C@@H]2C(=O)O	broth dilution	25923			3.13 µM
O=[N+]([O-])c1ccc(-c2nc3ccccc3n2Cc2ccccc2)cc1	broth dilution	ATCC29213 MSSA			4 µg/mL
O=C(COC(=O)c1n[nH]c2ccccc12)Nc1ccc(N2CCCCC2)cc1					> 128 µg/mL
C/C=C(\C)c1cc(OC(=O)c2c(C)c(Cl)c(O)c(Cl)c2O)c(C)c(O)c1C(=O)O	broth dilution	16339			> 64 µg/mL
c1ccc2c(-c3nc4ccccc4[nH]3)c3ccccc3cc2c1	broth dilution	ATCC29213 MSSA			32 µg/mL
CC(C)Oc1c(NC(=O)c2ccc(NC(=O)[C@H](CC(N)=O)NC(=O)c3ccc(CNC(=O)c4ccc(C#N)cc4)cc3)cc2)ccc(C(=O)Nc2ccc(C(=O)O)cc2)c1O		ATCC29213			> 64 µg/mL
COc1ccc(-c2nc3ccc(C)cc3[nH]2)cc1O	broth dilution	ATCC29213 MSSA			64 µg/mL
C[n+]1c(/C=C/c2c[nH]c3ccccc23)cc(/C=C2\Sc3ccccc3N2CCCN2CCOCC2)c2ccccc21.[I-]	broth dilution	ATCCBAA44			8 µg/mL
CCn1cc(C(=O)O)c(=O)c2cc(F)c(N3CCNCC3)cc21		MRSA			250 µg/mL
Cc1cc2c(F)c(Oc3ncnn4cc(OC[C@@H](C)O)c(C)c34)ccc2[nH]1		NCTC8325			> 30 µM
CN[C@H](CC(C)C)C(=O)N[C@H]1C(=O)N[C@@H](CC(N)=O)C(=O)N[C@H]2C(=O)N[C@H]3C(=O)N[C@H](C(=O)N[C@H](C(=O)O)c4cc(O)cc(O)c4-c4cc3ccc4O)[C@H](O)c3ccc(c(Cl)c3)Oc3cc2cc(c3O[C@@H]2O[C@H](CO)[C@@H](O)[C@H](O)[C@H]2O[C@H]2C[C@](C)(N)[C@H](O)[C@H](C)O2)Oc2ccc(cc2Cl)[C@H]1O	broth dilution	16339			1 µg/mL
Cc1ccc2nc(-c3ccc([N+](=O)[O-])cc3)n(Cc3ccc(Cl)cc3)c2c1	broth dilution	ATCC29213 MSSA			8 µg/mL
COc1cc2nccc(Oc3ccc(NC(=O)NC4CC4)c(Cl)c3)c2cc1C(N)=O		NCTC8325			> 30 µM
O=C(O)CN1C(=O)/C(=C/c2ccc(-c3ccc(N(c4ccccc4)c4ccccc4)cc3)cc2)SC1=S	broth dilution	ATCC25923			3.9 µg/mL
COc1cc(C(=O)Nc2ccc(C(=O)N[C@@H](CC(N)=O)C(=O)Nc3ccc(C(=O)Nc4ccc(C(=O)Nc5ccc(C(=O)O)cc5)c(O)c4OC(C)C)cc3)cc2)ccc1C#N		ATCC29213			> 64 µg/mL
CN(C)[C@@H]1C(O)=C(C(N)=O)C(=O)[C@@]2(O)C(O)=C3C(=O)c4c(O)cccc4[C@@](C)(O)[C@H]3C[C@@H]12		129		clinical isolate	≤ 0.1 µM
CO[C@@H](C(N)=O)[C@H](NC(=O)c1ccc(NC(=O)c2ccc(C#N)cc2)cc1)C(=O)Nc1ccc(C(=O)Nc2ccc(C(=O)Nc3ccc(C(=O)O)cc3)c(O)c2OC(C)C)cc1		ATCC29213			< 0.03 µg/mL
O=C(Cc1ccc(Cl)c(C(F)(F)F)c1)Nc1ccc2c(c1)OC(F)(F)O2		NCTC8325	24 h		> 100 µM
